# Screening results as filed in PubChem BioAssay.
# TAG inh: inhibitors of triacylglycerol accumulation; H9c2 cells, Nile Red lipid (TAG) fluorescence; cells loaded with 200 µM oleic acid; inhibition, % at 12.5 µM; AID 651582; 0.66% of 230,000 active;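 active = pattern-corrected inhibition of lipid staining of at least 50% with the nuclear-stain viability signal not falling by more than 50%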
# MC4R barr agon: activates human MC4R beta-arrestin recruitment; P32245; U2OS MC4R beta-arrestin complementation, luminescence; percent of melanotan II response, DMSO zero; activation, % at 8.9 µM; 0.98% of 360,000 active;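 active = activation above a per-plate cutoff, the mean activation of sample wells on that plate plus 3 SD, cut at about 8% in these data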
# Target sequence (P32245 whole entry, looked up): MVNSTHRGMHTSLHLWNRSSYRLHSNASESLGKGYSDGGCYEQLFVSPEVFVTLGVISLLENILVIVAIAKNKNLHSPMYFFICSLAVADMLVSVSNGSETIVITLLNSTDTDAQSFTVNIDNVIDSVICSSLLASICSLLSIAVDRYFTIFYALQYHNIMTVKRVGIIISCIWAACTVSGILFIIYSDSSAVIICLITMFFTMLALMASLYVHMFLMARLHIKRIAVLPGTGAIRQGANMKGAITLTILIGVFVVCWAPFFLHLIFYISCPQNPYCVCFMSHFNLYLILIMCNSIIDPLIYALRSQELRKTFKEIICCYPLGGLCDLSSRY
# Tb MetRS inh: blocks T. brucei methionyl-tRNA synthetase activity | 0.4% of 360,000 active | inhibition, % at 11.9 µM | AID 624268 | purified T. brucei MetRS, ATP depletion, Kinase-Glo luminescence;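 active = inhibition above a per-plate cutoff of the control wells' mean inhibition plus 3 SD, cut at about 5.5% in these data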
#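 Material – parasite MetRS enzyme · Medium – HEPES-MgCl2-KCl buffer plus DTT, spermine, BSA, pyrophosphatase · Reagent – ATP, methionine and E. coli bulk tRNA substrates · Times – 15 min enzyme-compound preincubation, 2 h reaction, 10 min detection, 25 °C · Measured by – luminescence of leftover ATP · Evaluation – percent inhibition relative to median high and low control wells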
# MC4R antag cAMP: blocks human MC4R cAMP signaling; P32245; MC4R-expressing cells, MTII-stimulated cAMP, LANCE TR-FRET; inhibition, % at 6.5 µM; 0.48% of 360,000 active;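 active = inhibition above its plate's cutoff, the mean of tested wells on that plate plus 3 SD, cut at about 29% in these data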
#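 System – human MC4R-expressing U2OS cells · Also added – Melanotan II · Dosing – one concentration, 6.5 µM nominal · Timing – 30-min compound, 1-h challenge, 1-h detection, room temperature · Measured by – Eu-cAMP/anti-cAMP TR-FRET, emission 671 nm · Replicates – singlicate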
# aDG glyco up: increases alpha dystroglycan glycosylation; Pro5-aDG cells, alpha-DG glycosylation AlphaScreen (IIH6); 0% Pro5, 100% B10-LARGE cell signal; activation, % at 10 µM; 0.22% of 360,000 active; AID 624168;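 active = activation of at least 8% versus controls, or a plate z-score of at least 8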;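 note: Pro5 are CHO cells carrying HIG-tagged alpha-DG that lacks glycosylation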
# NTR1 agonist: agonists of human neurotensin receptor NTR1 | P30989 | NTR1-U2OS beta-arrestin-GFP spot imaging, agonist mode | activation, % at 20 µM | 0.17% of 330,000 active | AID 493036;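 active = activation at or above 40% of the spot to cytoplasm intensity ratio, with at least 20 cells analyzed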
# aDG conf: confirmation of alpha dystroglycan glycosylation activators; shares compounds with aDG glyco up; Pro5-aDG cells, alpha-DG glycosylation, IIH6 AlphaLISA; scaled to LARGE-overexpressing B10 cells as 100%; activation, % at 10 µM (by protocol); 17% of 600 active; AID 651671;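 active = activation of at least 7% in one or more replicates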;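 note: cells exposed to compound for two days before detection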
# Hits are given with their value; n = inactive; x = no result given. The list is not random: actives were taken first. Their share in the collection is about 2.4%.
SMILES,TAG inh,MC4R barr agon,Tb MetRS inh,MC4R antag cAMP,aDG glyco up,NTR1 agonist,aDG conf
Cc1cccc(Nc2nc(-c3c(C)nc4ccccn34)cs2)c1,x,n,n,n,4.4,n,n
COc1ccc(S(=O)(=O)N2CCCC(c3cc(C(=O)NCc4cccnc4)no3)C2)cc1 (configuration not stated),n,n,n,n,n,x,x
COC(=O)[C@@]1(Cc2ccc(F)cc2)[C@H]2c3cc(C(=O)N4CCCC4)n(CCSCCO)c3C[C@H]2CN1C(=O)c1ccccc1,x,x,n,x,5.6,x,n
COc1cccc(C(=Cc2ccc([N+](=O)[O-])cc2)C(=O)O)c1,n,n,n,n,n,x,x
COc1ccc(CC(=O)N/N=C/c2cccnc2)cc1OC,n,n,n,n,6.5,n,n
CCn1c(SCC(=O)NC2(C#N)CCCCC2)nc2ccccc2c1=O,n,n,n,n,4.0,n,n
CCOC(=O)C1CCCN(C(=O)Cn2nc(C)c3c(C)n(-c4ccccc4)nc3c2=O)C1 (configuration not stated),x,n,n,n,9.8,n,n
NNc1nnc2c3cc(F)ccc3n(CCc3ccccc3)c2n1,x,n,n,n,n,n,x
COc1ccc(CCN(C)C(=O)c2cc(-c3ccccc3)nc3ccc(C)cc23)cc1OC,x,n,n,n,7.8,n,n
Clc1ccc(SCc2cc(N3CCOCC3)nc(-c3ccccn3)n2)cc1,n,n,n,n,8.5,n,4.0
CCOc1cc(/C=N/NC(=O)c2nnn(-c3nonc3N)c2C)ccc1OCc1ccc(F)cc1,x,n,n,n,n,n,x
COc1ccc(/C(CC2(O)C(=O)Nc3ccccc32)=N\O)cc1 (configuration not stated),n,n,n,n,6.6,n,n
O=C(NCCc1cn2ccccc2n1)c1cc(COc2ccc3ncccc3c2)on1,n,n,n,n,10.1,n,n
Cc1c(C(=O)N(Cc2ccc(Cl)cc2)C2CCS(=O)(=O)C2)oc2ccccc12 (configuration not stated),x,n,n,n,2.3,n,n
O=C1C2C3CCC(C3)C2C(=O)N1c1ccc(OS(=O)(=O)c2ccccc2)cc1 (configuration not stated),n,n,n,n,2.8,n,n
COc1ccc(S(=O)(=O)N(C(C)=O)c2ccc(OC(C)=O)c3ccccc23)cc1[N+](=O)[O-],x,n,n,n,10.8,n,n
C=CCc1c(C)nc(C)nc1N/N=C/c1ccc(N(C)C)cc1,x,n,n,n,6.3,n,n
CC(C)CN(C(=O)COC(=O)CCC(=O)c1ccc(Cl)cc1)c1c(N)n(Cc2ccccc2)c(=O)[nH]c1=O,n,n,n,n,n,n,x
Clc1ccccc1CSc1nnc([C@@H]2CCCN2)o1,n,n,n,n,n,n,x
COc1ccc(NC(=O)Cn2c(C)cc(=O)c3ccccc32)cc1,x,n,n,n,7.8,n,n
CC(=O)Nc1ccc(C(=O)OCc2ccc(Br)cc2)cc1,n,n,n,n,n,n,x
CN(CCc1ccccc1)c1cc2c(c3c1ccn3C)C1CCC2C1 (configuration not stated),x,x,n,x,n,x,x
COc1cc(NS(=O)(=O)c2ccc(C)cc2)c2c(c1N)C(=O)c1ccccc1C2=O,n,n,n,n,n,x,x
Cc1cccc(NC(=O)c2ccc(-n3cccn3)c([N+](=O)[O-])c2)c1,n,n,n,n,n,n,x
CCCCn1c(/N=C/c2ccc(N(C)C)cc2)nc2ccccc21,n,n,n,n,4.9,n,n
SMILES,TAG inh,MC4R barr agon,Tb MetRS inh,MC4R antag cAMP,aDG glyco up,NTR1 agonist,aDG conf
O=C(Nc1ccc2c(c1)OCO2)c1cc(C2CCCCN2S(=O)(=O)Cc2ccccc2)on1 (configuration not stated),n,n,n,n,n,x,x
CCn1c(NCc2ccco2)nc2c1c(=O)n(C)c(=O)n2C,x,n,n,n,6.3,n,n
COc1ccccc1Cc1c(-c2ccco2)nc2cc(C)c(Br)c(C)n12,x,x,n,x,n,x,x
O=C(COC(=O)c1ccc2[nH]c3c(c2c1)CCCC3)Nc1ccccc1Cl,n,n,n,n,n,n,x
CN1C[C@@H](CO)O[C@@H](n2cnc3c(N4CCOCC4)ncnc32)C1,n,n,n,n,n,x,x
Cc1c(Cl)ccc2c(C(N)=O)cc(-c3ccccn3)nc12,n,n,n,n,4.1,n,n
CCc1ccc(C(CNC(=O)c2ccc3c(=O)n(-c4ccccc4F)c(=S)[nH]c3c2)N(C)C)cc1 (configuration not stated),n,n,n,n,10.1,n,6.9
CSCCC(NC(=O)c1ccc([N+](=O)[O-])cc1Cl)C(=O)OCC(=O)NCC(F)(F)F (configuration not stated),x,n,n,n,n,n,x
COc1ccc(C2CC(c3ccccc3)=NN2S(=O)(=O)c2ccccc2)cc1 (configuration not stated),n,n,n,n,n,n,x
CC(C)Oc1ccc(OCCCN2CCCCCC2)cc1,n,n,n,n,5.2,n,13.3
O=C(CN1C(=O)c2ccc(Br)cc2C1=O)NCC1CCCO1 (configuration not stated),n,n,n,n,5.5,n,n
CCOc1ccc(N=Cc2ccc([N+](=O)[O-])cc2)c(O)c1,n,n,n,n,5.9,x,n
Cc1cc(-c2nn(-c3ccccc3)cc2/C=C2\SC(N)=NC2=O)ccc1OC(C)C,x,n,n,n,6.0,n,n
Cc1noc(C)c1-c1ccc(C(=O)Nc2ccccc2)c2occc12,n,n,n,n,n,x,x
Cc1cccc(C(=O)OCC(=O)NCc2cccs2)c1,n,n,n,n,n,n,x
CCCCNC(=O)C1(C)CCCCN1CC(=O)c1ccc(OC)cc1 (configuration not stated),n,n,n,n,n,x,x
CCCCOc1ccc(C(=O)Nc2cccc(C)n2)cc1,x,n,n,n,6.3,n,n
CCC(c1nnnn1-c1c(C)cccc1C)N1CCN(c2ccc(C(F)(F)F)cc2[N+](=O)[O-])CC1 (configuration not stated),x,x,n,x,7.6,x,n
CC(=O)c1ccc(N2CCC(c3cc(-c4ccc(Cl)cc4Cl)n[nH]3)CC2)c([N+](=O)[O-])c1,x,n,n,n,8.8,n,n
Brc1ccccc1OCCCCn1cnc2ccccc21,n,n,n,n,10.4,n,n
CC(N)c1csc(NC(=O)c2cc(C(C)(C)C)nn2Cc2ccccc2)n1 (configuration not stated),n,n,n,n,n,x,x
COCC1CCN(C(=O)c2cc(COc3ccc4ncccc4c3)on2)CC1,n,n,n,n,6.7,n,n
